The source made the active and inactive calls. No cut-off for these calls is given here.

Molecular target in one experiment: not listed separately
Briefly: Inhibition of rat liver Casein kinase 2. The procedure, abridged:
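Ki from Lineweaver–Burk plots: peptide fixed, ATP increasing, with or without several inhibitor concentrations. Alternatively derived from IC50 via the Cheng–Prusoff relationship.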
Broadly, the Ki is a measure of affinity in units of concentration, obtained from inhibition or displacement. For the compound `O=c1[nH]c2c(Br)c(Br)c(Br)c(Br)c2[nH]1`, the affinity corresponds to a Ki of 180 nM. This counts as sub-micromolar.

In the case of `FC(F)(F)C(F)(F)c1nc2c(I)c(I)c(I)c(I)c2[nH]1`, the Ki was determined as 70 nM.

The compound `NC(=O)Cn1cnc2c(Br)c(Br)c(Br)c(Br)c21` came in with a Ki of 1450 nM. Against the preceding compound, the Ki is about 21-fold higher.

`Cc1nc2c(I)c(Cl)c(Cl)c(I)c2[nH]1` had a Ki of 330 nM.

`CNC(=O)Cn1cnc2c(I)c(I)c(I)c(I)c21` yielded a Ki of 180 nM. Compared with the last compound, the Ki is about 1.8-fold lower.

Take `O=C(O)Cn1cnc2c(Br)c(Br)c(Br)c(Br)c21`: the Ki was determined as 1340 nM.

The compound `NNC(=O)Cn1cnc2c(Br)c(Br)c(Br)c(Br)c21` came in with a Ki of 1510 nM.

As for `FC(F)(F)c1nc2c(I)c(I)c(I)c(I)c2[nH]1`, the Ki worked out at 120 nM.

`O=C(O)Cn1cnc2c(I)c(I)c(I)c(I)c21`: affinity was put at a Ki of 140 nM.

The compound `S=c1[nH]c2c(I)c(I)c(I)c(I)c2[nH]1` returned a Ki of 50 nM.

Take `Brc1nc2c(Br)c(Br)c(Br)c(Br)c2[nH]1`: the Ki came out at 370 nM.

`Brc1c(Br)c(Br)c2[nH]cnc2c1Br`: affinity was put at a Ki of 300 nM.

Compound `Brc1c(I)c(Br)c2nc[nH]c2c1I` gave a Ki of 75 nM.

Take `FC(F)(F)c1nc2c(Br)c(Br)c(Br)c(Br)c2[nH]1`: affinity was put at a Ki of 370 nM. This Ki lies about 4.9-fold higher than the previous one.

The compound `Clc1c(I)c(I)c2[nH]cnc2c1I` yielded a Ki of 160 nM. Against the preceding compound, the Ki is about 2.3-fold lower.

Take `Clc1nc2c(Br)c(Br)c(Br)c(Br)c2[nH]1`: the affinity corresponds to a Ki of 250 nM.

With `Clc1c(I)c(Cl)c2nc[nH]c2c1I`, the Ki is 590 nM.

With `Clc1nc2c(I)c(I)c(I)c(I)c2[nH]1`, the Ki is 120 nM.

`O=C(O)CSc1nc2c(I)c(I)c(I)c(I)c2[nH]1` had a Ki of 54 nM.

The compound `NC(=O)Cn1cnc2c(I)c(I)c(I)c(I)c21` had a Ki of 130 nM.

In turn, `OCCNc1nc2c(Br)c(Br)c(Br)c(Br)c2[nH]1` came in with a Ki of 140 nM.

On to `CNC(=O)Cn1cnc2c(Br)c(Br)c(Br)c(Br)c21`, for which affinity was put at a Ki of 1910 nM.

With `Cc1nc2c(I)c(I)c(I)c(I)c2[nH]1`, the affinity, expressed as Ki, was 24 nM.

Compound `CCc1nc2c(I)c(I)c(I)c(I)c2[nH]1` registered a Ki of 19 nM.

`Ic1c(I)c(I)c2[nH]cnc2c1I`: the affinity, expressed as Ki, was 23 nM.

`FC(F)(F)C(F)(F)c1nc2c(Br)c(Br)c(Br)c(Br)c2[nH]1` showed a Ki of 200 nM.

Compound `O=c1[nH]c2c(I)c(I)c(I)c(I)c2[nH]1` came in with a Ki of 50 nM.

Turning to `Clc1c(Cl)c(I)c2[nH]cnc2c1I`, the Ki was 460 nM.

Turning to `O=C(O)CSc1nc2c(Br)c(Br)c(Br)c(Br)c2[nH]1`, the Ki came to 120 nM.

`NNC(=O)Cn1cnc2c(I)c(I)c(I)c(I)c21` returned a Ki of 160 nM.

Compound `Brc1c(I)c(I)c2[nH]cnc2c1I` displayed a Ki of 100 nM.

`OCCNc1nc2c(I)c(I)c(I)c(I)c2[nH]1` came in with an inhibition constant (Ki) of 27 nM.

`S=c1[nH]c2c(Br)c(Br)c(Br)c(Br)c2[nH]1` came in with an inhibition constant (Ki) of 200 nM. Compared with the last compound, the Ki is about 7.4-fold higher.

Consider `Brc1nc2c(I)c(I)c(I)c(I)c2[nH]1`, for which the inhibitory constant (Ki) was found to be 90 nM.

A further experiment is filed under the species Rattus norvegicus. Briefly: (§1) Noncompetitive inhibition of rat liver Casein kinase 2 using 80 uM ATP and increasing phosphoacceptor substrate by Lineweaver-Burke plot.
As to `Ic1c(I)c(I)c2[nH]cnc2c1I`, the outcome was Active.

Molecular target in the next experiment: not listed separately
The experiment is described as §1.
With `Clc1c(Cl)c(Cl)c2[nH]cnc2c1Cl`, the Ki turned out to be 21000 nM.

Values taken from ChEMBL document CHEMBL1152607, “Tetraiodobenzimidazoles are potent inhibitors of protein kinase CK2” (Bioorg Med Chem, 2009).
